# According to ChEMBL document CHEMBL1143122, “Novel analogs of D-e-MAPP and B13. Part 1: synthesis and evaluation as potential anticancer agents” (Bioorg Med Chem, 2008):
# Columns and labels:
# LOX IMVI = test: Antiproliferative activity against human LOXIMVI cells after 48 hrs; format: functional
# How it was run: (§1)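 NCI 60-cell screen. Cells were grown in RPMI 1640 with 5% FBS and 2 mM L-glutamine, then plated at 5,000–40,000 cells/well according to doubling time and preincubated for 24 h at 37 °C in 5% CO2. Compounds were dissolved in DMSO at 400× the top final concentration and tested at five 10-fold dilutions from 10−4 to 10−8 M for 48 h. Growth was read spectrophotometrically; GI50 is 50% net protein reduction.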
# M14 = test: Antiproliferative activity against human M14 cells after 48 hrs; format: functional; conditions: M14, 48 h; how it was run: as §1
# SK-MEL-2 = test: Antiproliferative activity against human SKMEL2 cells after 48 hrs; format: functional; conditions: SK-MEL-2, 48 h; how it was run: as §1
# UACC-257 = test: Antiproliferative activity against human UACC257 cells after 48 hrs; format: functional; conditions: UACC-257, 48 h
# How it was run: (§2)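 NCI 60-cell-line screen. Lines grown in RPMI 1640 with 5% fetal bovine serum and 2 mM L-glutamine, plated at 5,000–40,000 cells/well according to doubling time, left 24 h at 37 °C in 5% CO2. Drug stocks in DMSO at 400-fold the top final concentration. Five 10-fold dilutions, 10−4 to 10−8 M, incubated 48 h. Growth read spectrophotometrically as net protein; GI50 taken as 50% reduction.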
# UACC-62 = test: Antiproliferative activity against human UACC62 cells after 48 hrs; format: functional; conditions: UACC-62, 48 h; how it was run: as §2
# OVCAR-3 = test: Antiproliferative activity against human OVCAR-3 cells after 48 hrs; format: functional; conditions: OVCAR-3, 48 h; how it was run: as §1
# SK-OV-3 = test: Antiproliferative activity against human SKOV3 cells after 48 hrs; format: functional; conditions: SK-OV-3, 48 h; how it was run: as §1
# A498 = test: Antiproliferative activity against human A498 cells after 48 hrs; format: functional; conditions: A498, 48 h; how it was run: as §1
# CAKI-1 = test: Antiproliferative activity against human CAKI1 cells after 48 hrs; format: functional; conditions: CAKI-1, 48 h; how it was run: as §1
# RXF 393 = test: Antiproliferative activity against human RXF393 cells after 48 hrs; format: functional; conditions: RXF 393, 48 h; how it was run: as §1
# SN12C = test: Antiproliferative activity against human SN12C cells after 48 hrs; format: functional; how it was run: as §1
# TK-10 = test: Antiproliferative activity against human TK10 cells after 48 hrs; format: functional; conditions: TK-10, 48 h; how it was run: as §2
# DU-145 = test: Antiproliferative activity against human DU145 cells after 48 hrs; format: functional; conditions: DU-145, 48 h; how it was run: as §1
# MDA-MB-435 = test: Antiproliferative activity against human MDA-MB-435 cells after 48 hrs; format: functional; conditions: Homo sapiens, MDA-MB-435, 48 h; how it was run: as §1
# T47D = test: Antiproliferative activity against human T47D cells after 48 hrs; format: functional; how it was run: as §2
# HOP-62 = test: Antiproliferative activity against human HOP62 cells after 48 hrs; format: functional; conditions: HOP-62, 48 h; how it was run: as §1
# NCI-H226 = test: Antiproliferative activity against human NCI-H226 cells after 48 hrs; format: functional; conditions: NCI-H226, 48 h; how it was run: as §1
# NCI-H322M = test: Antiproliferative activity against human NCI-H322M cells after 48 hrs; format: functional; how it was run: as §1
# NCI-H522 = test: Antiproliferative activity against human NCI-H522 cells after 48 hrs; format: functional; conditions: NCI-H522, 48 h; how it was run: as §1
# HCC 2998 = test: Antiproliferative activity against human HCC2998 cells after 48 hrs; format: functional; conditions: HCC 2998, 48 h; how it was run: as §1
# HCT-116 = test: Antiproliferative activity against human HCT116 cells after 48 hrs; format: functional; conditions: HCT-116, 48 h; how it was run: as §1
# HCT-15 = test: Antiproliferative activity against human HCT15 cells after 48 hrs; format: functional; conditions: Homo sapiens, HCT-15, 48 h; how it was run: as §1
# HT-29 = test: Antiproliferative activity against human HT29 cells after 48 hrs; format: functional; conditions: HT-29, 48 h; how it was run: as §1
# KM12 = test: Antiproliferative activity against human KM12 cells after 48 hrs; format: functional; conditions: Homo sapiens, KM12, 48 h; how it was run: as §1
# SW-620 = test: Antiproliferative activity against human SW620 cells after 48 hrs; format: functional; conditions: SW-620, 48 h; how it was run: as §2
# SF-295 = test: Antiproliferative activity against human SF295 cells after 48 hrs; format: functional; conditions: SF-295, 48 h; how it was run: as §1
# SNB-19 = test: Antiproliferative activity against human SNB19 cells after 48 hrs; format: functional; conditions: SNB-19, 48 h; how it was run: as §1
# MCF7 = test: Antiproliferative activity against human MCF7 cells after 48 hrs; format: functional, cell-based; conditions: MCF7, 48 h
# A549 = test: Antiproliferative activity against human A549 cells after 48 hrs; format: functional; conditions: A549, 48 h; how it was run: as §1
# [1] = read-out: Log LC50 (the source's name) (converted)
smiles,measurement,setting,value
C[C@H](NC(=O)CCCCCCCCCCCCCCC[n+]1ccccc1)[C@H](O)c1ccccc1.[Br-],GI50,LOX IMVI,4.07 µM
same,LC50,LOX IMVI,44.7 µM
same,TGI,LOX IMVI; read-out: Log TGI (converted),14.8 µM
same,GI50,M14,6.31 µM
same,LC50,M14,46.8 µM
same,TGI,M14; read-out: Log TGI (converted),19.5 µM
same,GI50,SK-MEL-2,2880 nM
same,LC50,SK-MEL-2,60.3 µM
same,TGI,SK-MEL-2; read-out: Log TGI (converted),7.41 µM
same,GI50,UACC-257,2240 nM
same,CC50,UACC-257; [1],38.9 µM
same,TGI,UACC-257; read-out: Log TGI (converted),8.32 µM
same,GI50,UACC-62,1860 nM
same,LC50,UACC-62,25.1 µM
same,TGI,UACC-62; read-out: Log TGI (converted),5.75 µM
same,GI50,OVCAR-3,1320 nM
same,LC50,OVCAR-3,26.3 µM
same,TGI,OVCAR-3; read-out: Log TGI (converted),6.46 µM
same,GI50,SK-OV-3,3.31 µM
same,CC50,SK-OV-3; [1],35.5 µM
same,TGI,SK-OV-3; read-out: Log TGI (converted),12 µM
same,GI50,A498,17.8 µM
same,CC50,A498; [1],57.5 µM
same,TGI,A498; read-out: Log TGI (converted),32.4 µM
same,GI50,CAKI-1,14.1 µM
same,CC50,CAKI-1; [1],53.7 µM
same,TGI,CAKI-1; read-out: Log TGI (converted),27.5 µM
same,GI50,RXF 393,12 µM
same,CC50,RXF 393; [1],74.1 µM
same,TGI,RXF 393; read-out: Log TGI (converted),29.5 µM
same,GI50,SN12C,3.47 µM
same,LC50 (50% net cell kill),SN12C,47.9 µM
same,TGI,SN12C; read-out: Log TGI (converted),14.8 µM
same,GI50,TK-10,14.5 µM
same,CC50,TK-10; [1],56.2 µM
same,TGI,TK-10; read-out: Log TGI (converted),28.2 µM
same,GI50,DU-145,12.6 µM
same,CC50,DU-145; [1],50.1 µM
same,TGI,DU-145; read-out: Log TGI (converted),25.1 µM
same,GI50,MDA-MB-435,2630 nM
same,LC50,MDA-MB-435,25.7 µM
same,TGI,MDA-MB-435; read-out: Log TGI (converted),7.24 µM
same,GI50,T47D,933 nM
same,CC50,T47D; [1],58.9 µM
same,TGI,T47D; read-out: Log TGI (converted),10.7 µM
same,GI50,HOP-62,7.08 µM
same,CC50,HOP-62; [1],44.7 µM
same,TGI,HOP-62; read-out: Log TGI (converted),20.4 µM
same,GI50,NCI-H226,6.46 µM
same,CC50,NCI-H226; [1],89.1 µM
same,TGI,NCI-H226; read-out: Log TGI (converted),26.9 µM
same,GI50,NCI-H322M,14.5 µM
same,CC50,NCI-H322M; [1],52.5 µM
same,TGI,NCI-H322M; read-out: Log TGI (converted),31.6 µM
same,GI50,NCI-H522,2040 nM
same,CC50,NCI-H522; [1],50.1 µM
same,TGI,NCI-H522; read-out: Log TGI (converted),13.2 µM
same,GI50,HCC 2998,1550 nM
same,CC50,HCC 2998; [1],30.9 µM
same,TGI,HCC 2998; read-out: Log TGI (converted),7.41 µM
same,GI50,HCT-116,3.47 µM
same,LC50,HCT-116,38.9 µM
same,TGI,HCT-116; read-out: Log TGI (converted),14.8 µM
same,GI50,HCT-15,57.5 µM
same,LC50,HCT-15,> 100 µM
same,TGI,HCT-15; read-out: Log TGI (converted),> 100 µM
same,GI50,HT-29,1320 nM
same,LC50,HT-29,34.7 µM
same,TGI,HT-29; read-out: Log TGI (converted),11.7 µM
same,GI50,KM12,2750 nM
same,CC50,KM12; [1],36.3 µM
same,TGI,KM12; read-out: Log TGI (converted),11.5 µM
same,GI50,SW-620,6.92 µM
same,LC50 (concentration killing 50% of cells),SW-620,45.7 µM
same,TGI,SW-620; read-out: Log TGI (converted),20 µM
same,GI50,SF-295,14.5 µM
same,LC50,SF-295,53.7 µM
same,TGI,SF-295; read-out: Log TGI (converted),27.5 µM
same,GI50,SNB-19,3.09 µM
same,CC50,SNB-19; [1],38 µM
same,TGI,SNB-19; read-out: Log TGI (converted),13.2 µM
same,GI50,MCF7,1480 nM
same,LC50,MCF7,20.9 µM
same,TGI,MCF7; read-out: Log TGI (converted),4.79 µM
same,GI50,A549,5.13 µM
same,CC50,A549; [1],67.6 µM
same,TGI,A549; read-out: Log TGI (converted),21.9 µM
